An excerpt weighted towards active compounds, which were near 1.8% of everything screened.
PABP1 MLLE inh – inhibitors of microRNA-mediated deadenylation, human PABP1 MLLE binding | P11940 | GST-MLLE / FITC-PAM2 fluorescence polarization | inhibition, % at 20 µM | actives 0.36% (n = 360,000); in the data active = inhibition above about 35%, passing the limit was not always enough;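 note: plate controls were DMSO wells with GST-MLLE for no effect and wells lacking GST-MLLE protein for full effect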
Target sequence (P11940 whole entry, looked up): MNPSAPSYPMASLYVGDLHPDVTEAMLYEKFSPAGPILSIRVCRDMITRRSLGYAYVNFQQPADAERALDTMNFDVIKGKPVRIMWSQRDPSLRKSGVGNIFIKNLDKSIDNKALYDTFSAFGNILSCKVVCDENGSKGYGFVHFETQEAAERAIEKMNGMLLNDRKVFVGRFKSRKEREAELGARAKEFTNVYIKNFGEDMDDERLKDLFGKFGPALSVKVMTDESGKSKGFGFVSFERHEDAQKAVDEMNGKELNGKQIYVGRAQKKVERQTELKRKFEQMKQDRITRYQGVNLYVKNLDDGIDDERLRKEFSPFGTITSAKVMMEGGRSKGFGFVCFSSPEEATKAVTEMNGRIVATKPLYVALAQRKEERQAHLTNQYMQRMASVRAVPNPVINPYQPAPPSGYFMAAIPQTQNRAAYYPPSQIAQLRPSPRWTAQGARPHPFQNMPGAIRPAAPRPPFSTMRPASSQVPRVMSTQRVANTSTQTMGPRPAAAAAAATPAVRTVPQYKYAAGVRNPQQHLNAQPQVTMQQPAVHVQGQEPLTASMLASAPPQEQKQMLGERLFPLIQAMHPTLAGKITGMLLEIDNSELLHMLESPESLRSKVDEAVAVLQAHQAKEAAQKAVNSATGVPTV
SKN-1 block – inhibitors of C. elegans SKN-1. inhibition, % at 21.8 µM. AID 624304. C. elegans VP596 Pgst-4::GFP/RFP ratio, acrylamide-induced, 24 h. actives 0.49% (n = 360,000);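 active = interference check ratio from 0.5 to 1.5 plus GFP to RFP signal ratio inhibition reaching or exceeding a fixed threshold, cut at about 30% in these data, passing the limit was not always enough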
MT1-MMP act inh – inhibitors of human MT1-MMP activation. actives 0.061% (n = 360,000). HT1080 RFP-PRO-GFP cells, GFP/RFP ratio fluorescence, overnight; percent of plate control window, DMSO zero. GFP/RFP ratio change, % at 20 µM;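 active = GFP/RFP ratio change of at least 30% with cell ATP level not reduced by more than half and red fluorescence within 50% of control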
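system = RFP-PRO-GFP reporter HT1080 cells | dosing = 20 µM single dose, 1% DMSO | timing = overnight cell settling, then overnight compound exposure, 37 °C, 5% CO2 | read-out basis = GFP/RFP fluorescence ratio | controls = DMSO and RFP-L50D-GFP cell wells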
PABP FP inh – PABP-poly(A) binding inhibition | P11940 | PABP-poly(A) RNA binding, fluorescence polarization | calls only at 35 µM | actives 1% (n = 290,000) | AID 2014;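 note: calls also rest on retests at 20 µM and on dose response follow-up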
eIF4H FP inh – inhibitors of RNA binding by human eIF4H | eIF4H fluorescence polarization binding assay | inhibition, % at 35 µM | actives 0.94% (n = 290,000) | AID 2012;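 note: calls also rest on retests at 20 µM and on dose response follow-up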
An asterisk follows results filed as active. Unless noted, the rule behind the calls is not given here.

Results for COC(=O)c1ccc(CSc2nc3ccc(Cl)cc3[nH]2)o1 ?
PABP FP inh: inactive; eIF4H FP inh: 3

Results for CC(C)C[C@@H]1O[C@H](CCc2ccccc2)Cc2[nH]c(=S)[nH]c(=O)c21 ?
SKN-1 block: -3; MT1-MMP act inh: 1

What do the screens show for `CC(C)CNC(=O)NC(=O)COc1c(F)c(F)cc(F)c1F`?
PABP1 MLLE inh: -14; SKN-1 block: 4; MT1-MMP act inh: 5; PABP FP inh: inactive; eIF4H FP inh: -13

What do the screens show for `Cc1ccc(C2CC(=O)N3CN(c4ccc(Br)cc4)CSC3=C2C#N)o1` (stereo unspecified)?
PABP1 MLLE inh: -59; SKN-1 block: 17; MT1-MMP act inh: -26; PABP FP inh: active; eIF4H FP inh: 41*

How did Clc1ccc2nc(N3CCCCC3)sc2c1 do in these assays?
PABP1 MLLE inh: -10; SKN-1 block: 57*; MT1-MMP act inh: 3; PABP FP inh: inactive; eIF4H FP inh: -3

How did COc1ccc(C(=S)Nc2ccc(C)cc2)cc1 do in these assays?
PABP1 MLLE inh: 40*; SKN-1 block: 8; MT1-MMP act inh: 3; PABP FP inh: inactive; eIF4H FP inh: 2

Results for Cc1ccc(CN2CC(N3CCCC3)CS2(=O)=O)cc1 (stereo unspecified) ?
PABP1 MLLE inh: 6; SKN-1 block: 6; MT1-MMP act inh: 0

What do the screens show for `CCn1c(C)nc2cc(C(=O)NNC(=S)NC(=O)c3ccccc3)ccc21`?
PABP1 MLLE inh: 20; SKN-1 block: -7; MT1-MMP act inh: 0; PABP FP inh: active; eIF4H FP inh: -1

How did CN(C)CCN1C(=O)c2cccc3cc([N+](=O)[O-])cc(c23)C1=O do in these assays?
PABP1 MLLE inh: 81*; SKN-1 block: -7; MT1-MMP act inh: -52

What do the screens show for `O=[n+]1c2c(n([O-])c3cc(F)c(F)cc31)CCCC2`?
PABP1 MLLE inh: 16; SKN-1 block: 18; MT1-MMP act inh: 0; PABP FP inh: inactive; eIF4H FP inh: 66*

How did COc1cc(/C=C2/S/C(=N/S(=O)(=O)c3ccccc3)NC2=O)c([N+](=O)[O-])cc1OC do in these assays?
PABP1 MLLE inh: 39*; SKN-1 block: 13; MT1-MMP act inh: 8; PABP FP inh: inactive; eIF4H FP inh: 22

Results for CC(=O)Nc1ccc(NC(=O)CC2Nc3cccc4cccc(c34)NC2=O)cc1 (stereo unspecified) ?
PABP1 MLLE inh: 25; SKN-1 block: -6; MT1-MMP act inh: 1; PABP FP inh: active; eIF4H FP inh: 106*

Results for CCCCNC(=O)C(C#N)c1nc2ccccc2nc1N1CCN(Cc2ccc3c(c2)OCO3)CC1 (stereo unspecified) ?
PABP1 MLLE inh: -13; SKN-1 block: -19; MT1-MMP act inh: -4

How did Cc1ccc(C(=O)NCC(=O)Nc2ccc(S(=O)(=O)Nc3cc(C)nc(C)n3)cc2)cc1 do in these assays?
PABP1 MLLE inh: 0; SKN-1 block: -14; MT1-MMP act inh: 0

What do the screens show for `CC1(C(=O)O)CCCN(C(=O)c2ccc3c(c2)C(C)(C)CCC3(C)C)C1` (stereo unspecified)?
PABP1 MLLE inh: -5; SKN-1 block: -19; MT1-MMP act inh: -1

How did Cc1ccc(S(=O)(=O)/N=C2/C=C(C3C(=O)CC(C)(C)CC3=O)C(=O)c3ccccc32)cc1 do in these assays?
PABP1 MLLE inh: 44*; SKN-1 block: -5; MT1-MMP act inh: -9; PABP FP inh: inactive; eIF4H FP inh: 6

How did COc1ccccc1C(C)NC(=O)c1ccccc1SCC(=O)N1CCCC1 (stereo unspecified) do in these assays?
PABP1 MLLE inh: -45; SKN-1 block: -5; MT1-MMP act inh: -1

How did Cn1ccsc1=NC(=O)c1ccc(OC(F)(F)F)cc1 do in these assays?
PABP1 MLLE inh: 3; SKN-1 block: 51*; MT1-MMP act inh: -4; PABP FP inh: inactive; eIF4H FP inh: 2

Results for Cc1ccc(C2=NC(=O)/C(=C/c3cc(O)c(O)c(Br)c3)S2)cc1 ?
PABP1 MLLE inh: 5; SKN-1 block: 20; MT1-MMP act inh: 23; PABP FP inh: active; eIF4H FP inh: 56*

How did COc1ccc(-c2cc(C(=O)NCc3cccc(Cl)c3)[nH]n2)c(C)c1 do in these assays?
PABP1 MLLE inh: -3; SKN-1 block: 16; MT1-MMP act inh: 1

Results for Cc1cnc(C(=O)N(CCCn2ccnc2)C2C(=O)Nc3ccccc3N=C2c2ccccc2)cn1 (stereo unspecified) ?
PABP1 MLLE inh: 19; SKN-1 block: 37*; MT1-MMP act inh: 4

What do the screens show for `C/C(CC(=O)NC12CC3CC(CC(C3)C1)C2)=N\NC(=O)c1cnccn1`?
PABP1 MLLE inh: 8; SKN-1 block: 3; MT1-MMP act inh: 2; PABP FP inh: inactive; eIF4H FP inh: 0

Results for CN(Cc1ccsc1)C(=O)Cn1cc(Br)ccc1=O ?
PABP1 MLLE inh: -9; SKN-1 block: 20; MT1-MMP act inh: 2; PABP FP inh: inactive; eIF4H FP inh: -1

What do the screens show for `CC(C)Cn1c(N)c(C(=O)COC(=O)c2cc(-c3ccccc3)nc3ccccc23)c(=O)n(C)c1=O`?
PABP1 MLLE inh: -21; SKN-1 block: 0; MT1-MMP act inh: 5; PABP FP inh: inactive; eIF4H FP inh: -3

What do the screens show for `O=C(Sc1ccc(Cl)cc1)c1ccccn1`?
PABP1 MLLE inh: 33; SKN-1 block: 55*; MT1-MMP act inh: -6

Results for O=C(NC1=NCCS1)c1cccs1 ?
PABP1 MLLE inh: 44*; SKN-1 block: -12; MT1-MMP act inh: -4; PABP FP inh: inactive; eIF4H FP inh: 2

How did CC(=O)c1ccc(NC(=S)NCCc2ccc(S(N)(=O)=O)cc2)cc1 do in these assays?
PABP1 MLLE inh: 40*; SKN-1 block: 2; MT1-MMP act inh: 5; PABP FP inh: inactive; eIF4H FP inh: 5

How did O=C1/C(=C/c2ccco2)CCc2ccccc21 do in these assays?
PABP1 MLLE inh: 0; SKN-1 block: 65*; MT1-MMP act inh: -4; PABP FP inh: inactive; eIF4H FP inh: 81

How did C=CCn1c(O)c(N=NC(=S)Nc2ccccc2F)c2cc(S(=O)(=O)N3CCOCC3)ccc21 do in these assays?
PABP1 MLLE inh: 42*; SKN-1 block: -1; MT1-MMP act inh: 4; PABP FP inh: inactive; eIF4H FP inh: 0

How did Cn1ccnc1SCC(=O)Nc1ccc(Br)cc1C(F)(F)F do in these assays?
PABP1 MLLE inh: -17; SKN-1 block: -2; MT1-MMP act inh: -1; PABP FP inh: inactive; eIF4H FP inh: -6

Results for CC(=O)c1cccc(NC(=S)NC(=O)c2ccccc2Cl)c1 ?
PABP1 MLLE inh: 22; SKN-1 block: 0; MT1-MMP act inh: -1; PABP FP inh: inactive; eIF4H FP inh: -9

Results for CC(=O)c1cccc(NC(=O)N2CCCC2C(=O)Nc2cccc(C)c2)c1 (stereo unspecified) ?
PABP1 MLLE inh: -4; SKN-1 block: 1; MT1-MMP act inh: 7; PABP FP inh: inactive; eIF4H FP inh: -2

Results for O=C(C1=C[C@@H]2[C@H]3C(=O)N(c4cccc(Cl)c4)C(=O)[C@H]3[C@@H](C(=O)c3ccc(Cl)cc3)N2C=C1)c1ccccc1 ?
PABP1 MLLE inh: -30; SKN-1 block: 32; MT1-MMP act inh: 1; PABP FP inh: inactive; eIF4H FP inh: 44

What do the screens show for `CC1CC2CCCC(O)=C2C(=O)O1` (stereo unspecified)?
PABP1 MLLE inh: 3; SKN-1 block: -21; MT1-MMP act inh: 2

Screening data deposited in PubChem by Sanford-Burnham Center for Chemical Genomics.
